Measured values taken from ChEMBL document CHEMBL1914430, “Synthesis of some new 1,3,5-trisubstituted pyrazolines bearing benzene sulfonamide as anticancer and anti-inflammatory agents” (Bioorg Med Chem Lett, 2011).
The source made the active and inactive calls. The calls are words filed in the database; no cut-off is given here.

Experiments:
Rattus norvegicus [1] = assay: Antiinflammatory activity in Wistar rat assessed as inhibition of carrageenan-induced hind paw edema at 20 mg/kg, po administered 30 mins before carrageenan challenge measured after 3 hrs by plethysmometer; type: functional
Outline: (§1)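 Wistar rats of either sex, 150–175 g, fasted 16 h, n = 6 per group. Compound given orally at 20 mg/kg as a suspension in 1% CMC in water (10 mL/kg); controls got vehicle only. After 30 min, 0.1 mL of 1% carrageenan in saline was injected subplantar into the left hind paw. Paw volume was measured by plethysmometer at 0, 3 and 5 h. Inhibition = (1 − Vt/Vc) × 100, reported as mean ± SEM.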

Rattus norvegicus [2] = assay: Antiinflammatory activity in Wistar rat assessed as inhibition of carrageenan-induced hind paw edema at 20 mg/kg, po administered 30 mins before carrageenan challenge measured after 5 hrs by plethysmometer; type: functional; outline: as §1
Rattus norvegicus [3] = assay: Toxicity in Wistar rat assessed as appearance of ulcerogenic lesions in stomach at 60 mg/kg, po; type: organism-based; set-up: dose 60 mg/kg, route oral; details: in vivo
Outline: (§2)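 Wistar rats, 160–220 g, fasted 24 h, six per group. Compound given orally at 60 mg/kg as a suspension in 1% w/v CMC (10 mL/kg); controls got vehicle only. Animals were killed under ether anaesthesia 6 h after treatment, and stomachs were opened along the greater curvature and examined for lesions and bleeding.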

Rattus norvegicus [4] = assay: Toxicity in Wistar rat assessed as appearance of ulcerogenic bleeding in stomach at 60 mg/kg, po; type: organism-based; set-up: dose 60 mg/kg, route oral; details: in vivo; outline: as §2
[5] = biological target: Prostaglandin G/H synthase 1 (Bos taurus) (UniProt O62664); assay: Inhibition of bovine COX1 assessed as PGE2 production preincubated for 10 mins by ELISA
Outline: (§3)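 In vitro inhibition of bovine COX-1 and COX-2 measured with a COX inhibitor screening kit, following the Gierse et al. method.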

[6] = biological target: Prostaglandin G/H synthase 2 (Bos taurus) (UniProt O62698); assay: Inhibition of bovine COX2 assessed as PGE2 production preincubated for 10 mins by ELISA; outline: as §3
Sequence of Prostaglandin G/H synthase 2 (Bos taurus) (O62698 whole entry): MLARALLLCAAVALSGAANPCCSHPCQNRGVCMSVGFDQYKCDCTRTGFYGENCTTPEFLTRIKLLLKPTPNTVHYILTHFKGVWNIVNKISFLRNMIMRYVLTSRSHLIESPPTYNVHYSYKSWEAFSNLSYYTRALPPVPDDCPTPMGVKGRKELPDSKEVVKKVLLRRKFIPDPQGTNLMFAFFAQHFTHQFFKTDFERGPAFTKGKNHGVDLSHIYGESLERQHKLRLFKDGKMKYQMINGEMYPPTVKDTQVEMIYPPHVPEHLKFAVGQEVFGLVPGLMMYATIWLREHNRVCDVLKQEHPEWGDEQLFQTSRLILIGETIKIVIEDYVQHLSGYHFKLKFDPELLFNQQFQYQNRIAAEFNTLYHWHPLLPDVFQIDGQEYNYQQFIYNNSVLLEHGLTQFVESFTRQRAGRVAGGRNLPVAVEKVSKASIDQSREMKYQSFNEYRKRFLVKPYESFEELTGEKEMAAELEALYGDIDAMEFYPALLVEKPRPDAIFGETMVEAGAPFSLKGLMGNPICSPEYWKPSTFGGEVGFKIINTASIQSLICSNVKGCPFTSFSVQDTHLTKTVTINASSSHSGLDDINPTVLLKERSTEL

Sequence of Prostaglandin G/H synthase 1 (Bos taurus) (O62664 whole entry): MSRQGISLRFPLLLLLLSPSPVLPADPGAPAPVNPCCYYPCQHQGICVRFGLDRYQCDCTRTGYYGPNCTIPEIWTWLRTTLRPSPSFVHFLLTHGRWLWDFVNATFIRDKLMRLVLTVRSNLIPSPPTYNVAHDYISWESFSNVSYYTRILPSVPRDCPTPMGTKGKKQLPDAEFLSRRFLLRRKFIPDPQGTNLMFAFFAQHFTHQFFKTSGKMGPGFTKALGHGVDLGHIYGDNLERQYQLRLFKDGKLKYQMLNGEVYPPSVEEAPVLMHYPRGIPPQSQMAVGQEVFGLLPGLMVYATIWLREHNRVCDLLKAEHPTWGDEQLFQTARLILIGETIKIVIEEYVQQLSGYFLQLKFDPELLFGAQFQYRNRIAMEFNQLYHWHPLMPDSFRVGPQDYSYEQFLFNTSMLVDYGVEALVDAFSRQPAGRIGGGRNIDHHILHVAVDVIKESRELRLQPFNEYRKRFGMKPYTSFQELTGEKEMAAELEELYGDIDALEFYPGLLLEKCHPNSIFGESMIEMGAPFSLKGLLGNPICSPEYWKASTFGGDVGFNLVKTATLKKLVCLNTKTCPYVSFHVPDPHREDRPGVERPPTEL

Structure (SMILES)	inhibition in vivo at 20 mg/kg (Rattus norvegicus [1])	inhibition in vivo at 20 mg/kg (Rattus norvegicus [2])	Activity (Rattus norvegicus [3])	Activity (Rattus norvegicus [4])	inhibition [5]	inhibition [6]
Cc1cc(O)c(C2=NN(c3ccc(S(N)(=O)=O)cc3)C(c3ccc(Cl)cc3)C2)cc1Cl (stereo not drawn)	65.8%	71.4%				
COc1cc(C)c(Cl)cc1C1=NN(c2ccc(S(N)(=O)=O)cc2)C(c2ccc(N(C)C)cc2)C1 (stereo not drawn)	78.9%	95.2%	Non-toxic	Non-toxic	inactive	Active
